Measurements reported in ChEMBL document CHEMBL3871300, “Synthesis and evaluation of the anti-proliferative activity of diaryl-3-pyrrolin-2-ones and fused analogs” (Bioorg Med Chem Lett, 2017).

Test: Cytotoxicity against human U937 cells assessed as cell viability at antiproliferative IC50 after 48 hrs by trypan exclusion assay
Assay type: functional, U-937
Conditions: not given
Compound COc1ccc(C2=C(c3cn(C)c4ccccc34)C(=O)NC2)cc1OC has an Activity of 61%.
Compound COc1cc(C2=C(c3cc(OC)c(OC)c(OC)c3)C(=O)NC2)cc(OC)c1OC has an Activity of 51%.

Test: Antiproliferative activity against human U937 cells after 48 hrs by MTT assay
Assay type: functional, cell-based
Conditions: U-937, 48 h
Summary of the method: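 Human promonocytic U-937 cells exposed to compound for 48 h, then MTT added as an indirect viability read-out via mitochondrial activity. IC50 taken as the concentration reducing viability to 50% of mock-treated cells. Values averaged from at least three independent runs, each with eight replicates, with standard errors; n gives the number of independent runs.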
Compound COc1ccc(C2=C(c3cn(C)c4ccccc34)CNC2=O)cc1OC has an IC50 of over 100 µM.
Work on COc1cc(C2=C(c3ccccc3)C(=O)NC2)cc(OC)c1OC yielded an IC50 of 84 µM.
With Cn1cc(C2=C(c3ccccc3)CNC2=O)c2ccccc21 the IC50 was over 100 µM.
COc1cc(C2=C(c3cn(C)c4ccccc34)C(=O)NC2)cc(OC)c1OC gave an IC50 of 38 µM.
With COc1ccc(C2=CC(=O)NC2)cc1OC the IC50 was over 100 µM.
Work on COc1ccc(C2=C(c3cn(C)c4ccccc34)C(=O)NC2)cc1OC yielded an IC50 of 10 µM.
COc1cc2c3c(c4cc(OC)c(OC)cc4c2cc1OC)C(=O)NC3 gave an IC50 of over 100 µM.
Compound COc1cc(C2=C(c3ccccc3)CNC2=O)cc(OC)c1OC has an IC50 of 33 µM.
COc1cc2c3c(c4c5ccccc5n(C)c4c2cc1OC)C(=O)NC3 showed an IC50 of 48 µM.
For COc1ccc(C2=C(c3ccc(OC)c(OC)c3)C(=O)NC2)cc1OC, the IC50 was 57 µM.
COc1ccc(C2=C(c3ccc(OC)cc3)C(=O)NC2)cc1 gave an IC50 of 13 µM.
Compound COc1cc(C2=CC(=O)NC2)cc(OC)c1OC has an IC50 of over 100 µM.
Work on Cn1cc(C2=CC(=O)NC2)c2ccccc21 yielded an IC50 of over 100 µM.
In the case of COc1cc(C2=C(c3cc(OC)c(OC)c(OC)c3)C(=O)NC2)cc(OC)c1OC, the IC50 is reported as 11 µM.
